Test results taken from ChEMBL document CHEMBL1154726, “Exploring the effect of 2,3,4-trimethoxy-phenyl moiety as a component of indolephenstatins” (Eur J Med Chem, 2010).

Columns and labels:
Bos taurus [1] = species: Bos taurus; assay: Inhibition of calf brain tubulin polymerization at 30 uM after 20 mins
Summary of the method: (§1)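 Single-concentration screen of tubulin assembly using calf brain MTP at 1.0 mg/mL in 0.1 M MES, 1 mM EGTA, 1 mM MgCl2, 1 mM β-ME, 1.5 mM GTP, pH 6.7, 4% DMSO, with a no-ligand control. Samples were preincubated 30 min at 20 °C and 10 min on ice, then warmed from 4 °C to 37 °C. Percent inhibition of the turbidity increase was taken after 20 min.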

HeLa = assay: Cytotoxicity against human HeLa cells after 72 hrs by XTT assay; format: functional, cell-based
HL-60 = assay: Cytotoxicity against human HL60 cells after 72 hrs by XTT assay; format: functional, cell-based; details: HL-60, 72 h
Summary of the method: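 XTT proliferation assay. Adherent cells were seeded and left 24 h at 37 °C in humidified 5% CO2/95% air to attach. HL-60 cells were seeded at 3 × 10³ cells/well. Cells were exposed to a range of compound concentrations for 72 h under the same atmosphere, then incubated a further 4 h. Formazan was read at 490 nm against a 655 nm reference. IC50 is the concentration giving 50% inhibition of proliferation.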

A549 = assay: Cytotoxicity against human A549 cells after 72 hrs by XTT assay; format: functional, cell-based; details: A549, 72 h
HT-29 = assay: Cytotoxicity against human HT-29 cells after 72 hrs by XTT assay; format: functional, cell-based; details: HT-29, 72 h
Bos taurus [2] = species: Bos taurus; assay: Inhibition of calf brain tubulin polymerization at 20 uM after 20 mins
Summary of the method: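 Single-concentration screen of tubulin assembly using calf brain MTP at 1.0 mg/mL in 0.1 M MES, 1 mM EGTA, 1 mM MgCl2, 1 mM β-ME, 1.5 mM GTP, pH 6.7, 4% DMSO, with a no-ligand control. Samples were preincubated 30 min at 20 °C and 10 min on ice, then warmed from 4 °C to 37 °C.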

[3] = Inhibition of calf brain tubulin polymerization after 20 mins; parameters: species or system Bos taurus
Summary of the method: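 Microtubule protein was purified from calf brain by two cycles of temperature-dependent assembly/disassembly. Assay mix: 1.0 mg/mL MTP in 0.1 M MES, 1 mM EGTA, 1 mM MgCl2, 1 mM β-ME, 1.5 mM GTP, pH 6.7, 4% DMSO, with a no-ligand control. Samples were preincubated 30 min at 20 °C, chilled 10 min on ice, then assembled by a shift from 4 °C to 37 °C and followed by turbidity. IC50 at 20 min came from exponential fits of TPI% versus concentration, with ≥2 independent experiments on different MTP preparations.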

Bos taurus [4] = species: Bos taurus; assay: Inhibition of calf brain tubulin polymerization at 40 uM after 20 mins; summary of the method: as §1

| inhibition (Bos taurus [1]) [%] | inhibition (Bos taurus [2]) [%] | IC50 [3] [µM] | inhibition (Bos taurus [4]) [%] | Compound | IC50 (HeLa) [µM] | IC50 (HL-60) [µM] | IC50 (A549) [µM] | IC50 (HT-29) [µM] |
| --- | --- | --- | --- | --- | --- | --- | --- | --- |
| 20 | – | – | – | COc1ccc(/C(=N\OC(C)=O)c2ccc3c(ccn3C)c2)c(OC)c1OC | 1 | 0.58 | > 10 | 1.5 |
| – | 97 | 2.5 | – | COc1ccc(C(=O)c2cc(OC)c(OC)c(OC)c2)cc1O [PHENSTATIN] | – | 0.03 | – | – |
| 82 | – | 9 | – | COc1ccc(/C(=N\O)c2ccc3c(ccn3C)c2)c(OC)c1OC | 0.076 | – | 1 | 0.27 |
| – | 12 | – | – | CCn1ccc2cc(/C(=N/N)c3ccc(OC)c(OC)c3OC)ccc21 | – | 2 | > 10 | > 10 |
| – | 9 | – | – | COc1ccc(C(O)c2ccc3c(ccn3C)c2)c(OC)c1OC (configuration not stated) | 2.4 | – | > 10 | – |
| – | -0 | – | – | CN/N=C(/c1ccc2c(ccn2C)c1)c1ccc(OC)c(OC)c1OC | 1 | 1 | > 10 | 2 |
| – | 19 | – | – | COc1ccc(C(=O)c2ccc(OC)c(OC)c2OC)cc1O | – | – | – | – |
| – | 98 | 0.4 | – | COc1ccc(C(=O)c2ccc3c(ccn3C)c2)c(OC)c1OC | 0.017 | – | 0.51 | 0.021 |
| – | 29 | – | – | CCn1ccc2cc(/C(=N/OC(C)=O)c3ccc(OC)c(OC)c3OC)ccc21 | – | – | – | – |
| – | – | 6.9 | 98 | COc1cc(C(=O)c2ccc3c(ccn3C)c2)cc(OC)c1OC | – | – | – | – |
| 52 | – | 43.1 | – | CCn1ccc2cc(/C(=N/O)c3ccc(OC)c(OC)c3OC)ccc21 | 2 | 2 | > 10 | 2 |
| – | 25 | – | – | COc1ccc(/C(=N\N)c2ccc3c(ccn3C)c2)c(OC)c1OC | 2 | 2 | > 10 | 2 |
| 17 | – | – | – | CCn1ccc2cc(/C(=N\NC)c3ccc(OC)c(OC)c3OC)ccc21 | 0.29 | – | 1.9 | 1.2 |
| – | -0 | – | – | CCn1ccc2cc(C(O)c3ccc(OC)c(OC)c3OC)ccc21 (configuration not stated) | < 1 | > 10 | > 10 | > 10 |
| – | 22 | – | – | COc1ccc(/C(=N\NC(C)=O)c2ccc3c(ccn3C)c2)c(OC)c1OC | 1 | 2 | > 10 | 2 |
| – | 5 | – | – | CCn1ccc2cc(/C(=N/NC(C)=O)c3ccc(OC)c(OC)c3OC)ccc21 | – | – | – | – |
| – | 47 | 5.6 | – | CCn1ccc2cc(C(=O)c3ccc(OC)c(OC)c3OC)ccc21 | 0.42 | 5 | > 10 | 2 |

| Compound | inhibition (Bos taurus [1]) [%] | inhibition (Bos taurus [2]) [%] | IC50 [3] [µM] | inhibition (Bos taurus [4]) [%] | IC50 (HeLa) [µM] | IC50 (HL-60) [µM] | IC50 (A549) [µM] | IC50 (HT-29) [µM] |
| --- | --- | --- | --- | --- | --- | --- | --- | --- |
| COc1ccc(/C=C\c2cc(OC)c(OC)c(OC)c2)cc1O [COMBRETASTATIN A4] | – | – | 3 | – | – | – | – | – |
